{"source": "ChEMBL document CHEMBL4261634", "about": "“Design and optimization of 2,3-dihydrobenzo[b][1,4]dioxine propanoic acids as novel GPR40 agonists with improved pharmacokinetic and safety profiles” (Bioorg Med Chem, 2018)", "key": {"[1]": {"test_system": "Rattus norvegicus", "experiment": "Antidiabetic activity in Sprague-Dawley rat assessed as reduction in blood glucose AUC (0 to 60 mins) at 10 to 20 mg/kg, po administered 60 mins prior to glucose challenge by OGTT", "format": "functional, organism-based", "how_it_was_run": "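OGTT in SD rats: compound given orally 60 min before a 3.0 g/kg glucose challenge. Blood glucose followed over time, and AUC0-60min or AUC0-120min calculated versus vehicle group. Mean ± SD, n = 8.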"}, "[2]": {"experiment": "AUC (0 to t) in Sprague-Dawley rat at 3 mg/kg, po by LC-ESI-MS analysis", "format": "ADME, organism-based", "conditions": "in vivo", "how_it_was_run": "(§1)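 SD rats dosed orally (3 or 10 mg/kg) or by intravenous injection (1 mg/kg). Plasma PK parameters derived per route: Cmax, AUC0-t, Tmax, t1/2 and F after oral dosing; CL, AUC0-t, MRT, t1/2 and Vdss after iv dosing. Mean ± SD from three independent experiments (n = 3).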"}, "[3]": {"experiment": "Cmax in Sprague-Dawley rat at 10 mg/kg, po by LC-ESI-MS analysis", "format": "ADME, organism-based", "parameters": "dose 10 mg/kg, route oral", "conditions": "in vivo", "how_it_was_run": "as §1"}, "[4]": {"target": "T1, Free fatty acid receptor 3 (Homo sapiens) (UniProt O14843)", "T1 sequence (whole entry)": "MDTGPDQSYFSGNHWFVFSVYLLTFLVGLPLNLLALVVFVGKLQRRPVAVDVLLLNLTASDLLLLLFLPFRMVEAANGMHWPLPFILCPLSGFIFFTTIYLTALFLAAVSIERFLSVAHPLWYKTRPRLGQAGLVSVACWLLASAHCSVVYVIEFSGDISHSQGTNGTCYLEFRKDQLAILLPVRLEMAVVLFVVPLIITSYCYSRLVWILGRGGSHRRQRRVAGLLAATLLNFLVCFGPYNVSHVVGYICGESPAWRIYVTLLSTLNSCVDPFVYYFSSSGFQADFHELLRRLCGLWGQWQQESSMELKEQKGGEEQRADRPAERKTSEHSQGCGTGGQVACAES", "experiment": "Agonist activity at GPR41 (unknown origin) up to 100 uM", "format": "functional"}, "[5]": {"target": "Cytochrome P450 3A4 (Homo sapiens, UniProt P08684)", "sequence (P08684 whole entry)": "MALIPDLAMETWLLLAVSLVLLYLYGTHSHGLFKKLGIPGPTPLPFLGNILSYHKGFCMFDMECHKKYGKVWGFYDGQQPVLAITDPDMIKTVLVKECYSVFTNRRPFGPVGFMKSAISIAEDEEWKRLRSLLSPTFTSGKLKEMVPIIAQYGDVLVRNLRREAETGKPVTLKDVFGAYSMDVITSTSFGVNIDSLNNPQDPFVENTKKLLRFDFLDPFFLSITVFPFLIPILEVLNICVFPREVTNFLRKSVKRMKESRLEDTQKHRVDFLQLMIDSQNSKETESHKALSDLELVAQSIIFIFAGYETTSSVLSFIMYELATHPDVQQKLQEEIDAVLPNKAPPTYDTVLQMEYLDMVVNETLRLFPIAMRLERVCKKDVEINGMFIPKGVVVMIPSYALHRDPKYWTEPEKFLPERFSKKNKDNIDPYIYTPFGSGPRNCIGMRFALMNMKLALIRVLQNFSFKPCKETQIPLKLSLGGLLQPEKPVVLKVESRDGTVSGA", "experiment": "Inhibition of CYP3A4 (unknown origin)", "format": "ADME"}, "[6]": {"test_system": "Rattus norvegicus", "experiment": "Subacute toxicity in Sprague-Dawley rat assessed as effect on behavior at 50 to 100 mg/kg, po administered once daily for 2 weeks", "format": "organism-based", "conditions": "in vivo, 336 h", "how_it_was_run": "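SD rats dosed orally once daily for two weeks at 50 mg/kg and 100 mg/kg. Subacute toxicity was assessed over the dosing period from survival rate, behaviour, food intake and organ coefficients.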"}}, "note": "pIC50: −log10 of the molar value. Calls of active or inactive are those of the source. The calls are words filed in the database; no cut-off is given here.", "data": [{"smiles": "CC#C[C@@H](CC(=O)O)c1ccc(OC[C@H]2COc3ccc(Cl)cc3O2)cc1", "values": [{"measurement": "Activity", "setting": "[1]", "value": "Active"}, {"measurement": "AUC(0-t)", "setting": "[2]", "value": 140, "unit": "µg·h/mL"}, {"measurement": "Cmax", "setting": "[3]", "value": 47800, "unit": "ng/mL"}, {"measurement": "Activity", "setting": "[4]", "value": "inactive"}, {"measurement": "pIC50", "setting": "[5]", "value": "< 4.00"}, {"measurement": "Activity", "setting": "[6]", "value": "Non-Toxic"}]}]}
